From PubChem
This is a sample that favours compounds with a hit; in the whole collection about 1.7% have one here.
Rpn11 block: Rpn11 (PSMD14) deubiquitinase inhibitors, primary screen, biochemical, fluorescence polarization, uHTS | human 26S proteasome, Ub4-pepOG fluorescence polarization; 20S core pre-blocked with epoxomicin | 26S proteasome non-ATPase regulatory subunit 14 (Homo sapiens), O00487 | 360,000 compounds, 0.59% hits | calls only at 20 µM;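 active = inhibition at 20 µM, scaled to each plate's controls, above about 33%, limit read from the data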
Target sequence (O00487 whole entry, looked up): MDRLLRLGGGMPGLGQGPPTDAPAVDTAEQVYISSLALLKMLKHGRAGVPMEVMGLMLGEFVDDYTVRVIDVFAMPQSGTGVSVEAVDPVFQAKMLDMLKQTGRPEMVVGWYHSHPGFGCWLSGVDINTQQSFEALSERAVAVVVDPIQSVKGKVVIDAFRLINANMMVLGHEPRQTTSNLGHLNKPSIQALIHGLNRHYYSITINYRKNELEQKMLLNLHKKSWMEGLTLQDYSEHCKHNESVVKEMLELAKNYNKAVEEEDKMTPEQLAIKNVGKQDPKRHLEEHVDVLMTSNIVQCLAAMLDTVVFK
HNF4A DNA FP: change in binding of human HNF4A to DNA, primary screen, biochemical, fluorescence polarization, FITC-DNA. Hepatocyte nuclear factor 4-alpha (Homo sapiens), P41235. 1 h. AID 1224865, 2016. activity change, % at 10 µM. 360,000 compounds, 0.3% hits; in the data active = activity change above about 30%, passing the limit was not always enough
IDE cell inh: human IDE inhibitors in live cells, primary screen, fluorescence polarization, HEK cells, FAbetaB substrate; Insulin-degrading enzyme (Homo sapiens), P14735; inhibition, % at 5.59 µM; 320,000 compounds, 0.41% hits; FAbetaB cleavage;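 active = percent inhibition above the average of all tested compounds plus 3 SD, set per screening campaign, cut at about 16% in these data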;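 note: IDE supplied by intact live HEK cells; FP after avidin binding of uncleaved biotin substrate so inhibition keeps polarization high; 0% = DMSO wells and 100% = 60 µM reference IDE inhibitor Ii1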
CSN deneddyl inh: inhibitors of CSN-mediated cullin deneddylation, primary screen, biochemical, fluorescence polarization, uHTS | COP9 signalosome complex subunit 5 (Homo sapiens), Q92905 | Purified CSN, SCF-Nedd8-OG deneddylation | inhibition, % at 12.5 µM | 360,000 compounds, 0.38% hits | AID 651999, 2013;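 active = pattern-corrected inhibition above about 35%, with an unprinted fluorescence ratio check between 0.5 and 1.5, limit read from the data, passing the limit was not always enough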;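 note: 0% = enzyme with substrate and 100% = substrate without enzyme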
Target sequence (Q92905 whole entry, looked up, one chain of several): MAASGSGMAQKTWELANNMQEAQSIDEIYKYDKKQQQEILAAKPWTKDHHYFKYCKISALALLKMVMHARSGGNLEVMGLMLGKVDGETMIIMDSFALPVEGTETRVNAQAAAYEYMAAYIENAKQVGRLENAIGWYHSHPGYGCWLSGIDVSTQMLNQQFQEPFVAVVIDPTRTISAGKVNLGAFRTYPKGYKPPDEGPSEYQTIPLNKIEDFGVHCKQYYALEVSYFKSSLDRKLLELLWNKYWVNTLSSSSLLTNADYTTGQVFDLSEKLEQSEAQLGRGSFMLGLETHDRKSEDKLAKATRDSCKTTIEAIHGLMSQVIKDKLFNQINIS
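Test system: Human Csn5 produced in HEK293T cells | Compound: 12.5 µM single point | Times: 90 min, room temperature | Signal: Fluorescence polarization readout | Read-out basis: % inhibition of substrate cleavage by Csn5 | Controls: no-enzyme wells high, enzyme-with-substrate wells low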
IDE cell activ: human IDE activators in live cells, primary screen, fluorescence polarization, HEK cells, FAbeta-B substrate; activation, % at 5.96 µM; 340,000 compounds, 0.073% hits; Insulin-degrading enzyme (Homo sapiens), P14735; FAbeta-B cleavage; 0% vehicle, 100% cell-free pure enzyme wells;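 active = activation above the mean of all tested compounds plus 3 SD, set per screening campaign, cut at about 17% in these data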
TPT1 inhibitor: Candida albicans TPT1 enzyme inhibitors, primary screen, biochemical, fluorescence polarization. tRNA 2'-phosphotransferase TPT1 (Candida albicans SC5314). recombinant caTPT1, FP RNA substrate dephosphorylation. inhibition, % at 5 µM. 300,000 compounds, 0.81% hits. AID 1962, 2009;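 active = inhibition above the mean of all tested compounds plus 3 SD, set per screening campaign, cut at about 24% in these data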;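 note: plate controls were DMSO alone for no effect and ferristatin control at 100 nM for full effect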
Rpn11 inh conf: Rpn11 (PSMD14) deubiquitinase inhibitors, confirmation, biochemical, fluorescence polarization, single concentration. shares compounds with Rpn11 block. purified human 26S proteasome, Ub4-pepOG fluorescence polarization; proteasome pretreated with epoxomicin. inhibition, % at 20 µM. 1,900 compounds, 29% hits. AID 602318, 2012
MMP-2 counter-1: MMP-2 enzyme inhibition, confirmation, counter-screen for RPN11 inhibitor project, biochemical, fluorescence, single concentration | recombinant MMP-2, FRET peptide cleavage fluorescence | 1,900 compounds, 4% hits | shares compounds with Rpn11 block | inhibition, % at 20 µM | AID 602330, 2012;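 note: human MMP-2 activated beforehand with APMA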
Thrombin inh: bovine thrombin protease inhibition, confirmation, counter-screen for Rpn11 inhibitor project, biochemical, fluorescence polarization, single concentration; inhibition, % at 20 µM; shares compounds with Rpn11 block; 1,900 compounds, 13% hits; AID 602333, 2012; bovine thrombin cleavage of Ub4-pepOG;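 active = mean inhibition at least 40% at 20 µM, or signal 3 deviations below plate average, so some actives read negative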;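 note: plate controls were thrombin with DMSO for no effect and buffer wells lacking thrombin for full effect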
CSN5 deneddyl: Csn5 deneddylation inhibitors, confirmation, biochemical, fluorescence polarization, single concentration, SCF-Nedd8OG substrate; 540 compounds, 62% hits; inhibition, % at 16.6 µM; shares compounds with CSN deneddyl inh; Csn5 deneddylation of SCF-Nedd8OG, 90 min; AID 720654, 2013; in the data active = inhibition above about 50%;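 note: 0% = DMSO with enzyme and 100% = no enzyme wells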
MMP-2 counter-2: MMP-2 protease inhibition counter-screen, confirmation, counter-screen for CSN deneddylation inhibitor project, biochemical, fluorescence, single concentration | shares compounds with CSN deneddyl inh | recombinant MMP-2, FRET substrate fluorescence, 60 min | inhibition, % at 16.6 µM | 540 compounds, 33% hits;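 active = corrected plate-normalized z-score of 5 or more, or -5 or less, or inhibition of 15% or more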;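 note: plate controls were DMSO wells with enzyme for no effect and buffer wells lacking MMP-2 for full effect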
Thrombin counter: counter-screen for CSN deneddylation inhibitors: bovine thrombin inhibition; inhibition, % at 16.6 µM; 540 compounds, 49% hits; bovine thrombin cleavage of Ub4-pepOG, fluorescence polarization; shares compounds with CSN deneddyl inh;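 active = inhibition at or above a set limit, with a fluorescence interference ratio between 0.5 and a set maximum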
HNF4A confirm: change in HNF4A binding to DNA, retest, confirmation, biochemical, fluorescence polarization, FITC-DNA; 210 compounds, 99% hits; 1 h; shares compounds with HNF4A DNA FP; activity change, % at 12.5 µM; call rule not given here
Starred values were filed as active, the others as inactive; i = inactive; x = not tested or not shown; + = active, no number. Cut-off read from the data, not from the text of the source, unless noted: active = inhibition above about 40%; inactive = the rest.

SMILES	Rpn11 block	HNF4A DNA FP	IDE cell inh	CSN deneddyl inh	IDE cell activ	TPT1 inhibitor	Rpn11 inh conf	MMP-2 counter-1	Thrombin inh	HNF4A confirm	others
N#CCC(=O)Nc1ccc(C(=O)OCC(=O)NC(=O)NCc2ccco2)cc1	+	34*	8	36*	2	x	28	41*	28	40*
O=C(/C=C/c1ccco1)Nc1cccc(C(=O)Nc2ccccc2C(=O)O)c1	+	-32	0	42*	-1	5	57*	-14	31	x	CSN5 deneddyl=54*;MMP-2 counter-2=6;Thrombin counter=12
O=C(/C=C\Nc1ccc2c(c1)OCO2)c1ccc2c(c1)OCO2	+	81*	2	-1	4	24	34	8	3	85*
CCCCn1c(/N=C/c2ccc(N(C)C)cc2)nc2ccccc21	+	49*	0	17	3	24	72*	-14	59*	81*
CSc1nsc(/C=C/Nc2ccc(F)cc2)c1C#N	+	51*	3	16	-2	24	28	-37	16	46*
Cc1ccc(-n2nnnc2SCC(=O)NCC2(N3CCOCC3)CCCCC2)cc1	i	-4	x	-1	3	x	x	x	x	x
O=C(CN1C(=O)/C(=C/c2ccco2)SC1=S)Nc1ccc(O)c(C(=O)O)c1	+	-28	6	56*	-2	12	17	10	9	x	CSN5 deneddyl=57*;MMP-2 counter-2=21*;Thrombin counter=11
O=C(O)COc1ccccc1/C=C1\SC(=S)N(c2cccnc2)C1=O	x	x	5	x	x	0	x	x	x	x
CC(=O)Nc1ccc(C(=O)Nc2cccc(-c3cnc4ccccc4n3)c2)cc1	+	48*	x	86*	-3	x	-1	1	1	60*
COc1ccc(CN(C)CC2CCCN(CCc3ccc(F)cc3)C2)c(OC)c1OC (configuration not stated)	i	-10	3	4	-1	-3	x	x	x	x
S=C(NCCc1c[nH]c2ccccc12)NC1CCCCC1	i	-5	2	-10	2	1	x	x	x	x
O=c1c2ccccc2nc(SCc2cc(F)cc3c2OCOC3)n1Cc1ccco1	i	1	4	5	0	-4	x	x	x	x
CCS(=O)(=O)C1=NSC2=NC(=O)/C(=C\c3ccc(OC(=O)c4ccco4)c(OC)c3)C(=N)N21	+	44*	5	31	-14	14	36	-4	34	59*
CCOC(=O)N1CCN(C(=O)CSCC(=O)Nc2nc(-c3ccc4c(c3)OCO4)cs2)CC1	i	2	4	-5	1	-3	x	x	x	x
O=C(O)CCN1C(=O)c2ccc(Oc3ccc4c(c3)C(=O)N(CCC(=O)O)C4=O)cc2C1=O	i	0	-3	-2	-2	-1	x	x	x	x
O=C(NCCc1ccccc1F)C1CCC(=O)N(Cc2ccccc2F)C1 (configuration not stated)	i	2	2	0	3	-2	x	x	x	x
CN(C)C(=O)c1cnc(Sc2ncc(C(F)(F)F)cc2Cl)n1C	i	-1	0	-3	-3	1	x	x	x	x
CCOC(=O)c1sc2nc3c(SCC(=O)O)cc(C(=O)c4ccccc4O)cn3c(=O)c2c1C	+	-64	0	47*	7	3	45*	12	+	x	CSN5 deneddyl=109*;MMP-2 counter-2=22*;Thrombin counter=-28
CN1C=CC(=CC=C2C=CC(=O)C=C2)C=C1	+	54*	-1	34	-2	12	43*	-13	31	48*
O=C(CN1C(=O)C2C3C=CC(C3)C2C1=O)Nc1nc(SCc2ccc(Cl)cc2)n[nH]1 (configuration not stated)	+	5	0	2	3	0	1	29	4	x
CCCC(=O)OC1CC(C)N(C(=O)c2ccccc2)c2ccc(C)cc21 (configuration not stated)	i	-2	1	-1	1	1	x	x	x	x
O=C1CC(Nc2ccc3ccccc3c2)C(=O)N1Cc1ccccc1 (configuration not stated)	i	-5	-3	2	5	-4	x	x	x	x
CC1=C(C(N)=O)C(c2ccc(Br)cc2)n2nc(CCCO)nc2N1 (configuration not stated)	i	-3	4	-2	3	22	x	x	x	x
COc1ccc(-c2ccc3c(c2)S(=O)(=O)c2cccc(C(=O)NC4CCCC4)c2C3=O)cc1OC	+	51*	0	9	1	x	-13	6	-8	57*
CN1/C(=C\P(=O)(N(C)C)N(C)C)C(C)(C)c2ccccc21	+	39*	-1	22	8	-9	33	-18	22	43*
